Laboratory results taken from PMC6981294 (Molecular cell, 2019).
Ends that are not written are not given here.

T1: PPP4R3A EVH1 domain (Homo sapiens, UniProt Q6IN85)
T1 sequence (Q6IN85 2-117): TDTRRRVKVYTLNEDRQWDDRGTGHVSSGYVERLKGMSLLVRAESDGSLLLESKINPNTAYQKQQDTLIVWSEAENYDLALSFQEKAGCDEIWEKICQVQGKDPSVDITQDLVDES

T2: GST-WAPL 375-625 (human, UniProt Q7Z5K2 375-625)
T2 sequence (looked up): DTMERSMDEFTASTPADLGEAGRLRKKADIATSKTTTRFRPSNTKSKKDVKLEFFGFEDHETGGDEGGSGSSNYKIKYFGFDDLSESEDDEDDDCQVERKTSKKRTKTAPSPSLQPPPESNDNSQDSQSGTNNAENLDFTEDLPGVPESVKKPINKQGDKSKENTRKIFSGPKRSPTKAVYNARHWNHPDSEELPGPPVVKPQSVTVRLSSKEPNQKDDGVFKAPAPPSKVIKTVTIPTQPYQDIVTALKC

T3: CDC25A full length, recombinant (human, UniProt P30304 1-524)
T3 sequence (looked up): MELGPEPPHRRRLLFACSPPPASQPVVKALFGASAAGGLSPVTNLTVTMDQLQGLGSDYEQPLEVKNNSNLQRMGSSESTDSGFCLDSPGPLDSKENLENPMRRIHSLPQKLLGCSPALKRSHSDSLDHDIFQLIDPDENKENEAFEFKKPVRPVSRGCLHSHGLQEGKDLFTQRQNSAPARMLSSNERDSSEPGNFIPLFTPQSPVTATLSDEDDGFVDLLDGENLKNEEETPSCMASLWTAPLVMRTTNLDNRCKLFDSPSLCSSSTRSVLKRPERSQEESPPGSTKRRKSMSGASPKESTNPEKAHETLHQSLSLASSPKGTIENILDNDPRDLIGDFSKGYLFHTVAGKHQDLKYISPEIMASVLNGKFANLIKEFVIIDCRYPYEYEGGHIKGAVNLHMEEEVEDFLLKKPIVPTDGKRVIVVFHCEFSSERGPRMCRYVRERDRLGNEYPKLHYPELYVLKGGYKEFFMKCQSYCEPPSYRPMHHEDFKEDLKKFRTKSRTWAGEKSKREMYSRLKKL

B1: EVH1 domain of PPP4R3A (amino acids 2-117) (domain or fragment, human, UniProt Q6IN85 2-117, looked up)
chain: TDTRRRVKVYTLNEDRQWDDRGTGHVSSGYVERLKGMSLLVRAESDGSLLLESKINPNTAYQKQQDTLIVWSEAENYDLALSFQEKAGCDEIWEKICQVQGKDPSVDITQDLVDES

Columns and labels:
[1] = target: T1, PPP4R3A EVH1 domain; test: ITC of peptides with the EVH1 domain from PPP4R3A; format: binding
Method in brief: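 Peptide in syringe, titrated at 25 °C into cell holding EVH1 domain: one 0.4 μl injection, then 19 × 2 μl at 150 s spacing, stirring 750 rpm. Peptide-into-buffer controls run. Heats normalised per mole injectant, fitted to single-site model.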

[2] = target: B1; test: ITC
[3] = target: T2, GST-WAPL 375-625; test: ITC
[4] = target: T3, CDC25A full length, recombinant; test: ITC

Molecule | Kd [1] | Kd [2] | also measured
DPDTEAMPPPPPKRPHPL [MCE1-L(-1)A] | 3.78 µM | – | –
DPDTELAPPPPPKRPHPL [MCE1-M1A] | 85.6 µM | – | –
DPDTELMPAPPPKRPHPL [MCE1-P3A] | 7.58 µM | – | –
DPDTELMPPAPPKRPHPL [MCE1-P4A] | 119 µM | – | –
DPDTELMPPPAPKRPHPL [MCE1-P5A] | 1.49 µM | – | –
DPDTELMPPPPAKRPHPL [MCE1-P6A] | 1.4 µM | – | –
PFTAKVPAPPPS [model peptide P1: Ala] | – | 53 µM | –
PFTFKVAAPPPS [model peptide P4: Ala] | – | 53 µM | –
DPDTELMPPPPPKRPHPL [MCE1 MxPP motif peptide] | – | 0.98 µM | –
DPDTELMAPPPPKRPHPL [MCE1 peptide MCE1-P2A] | – | 7.93 µM | –
B1 | – | – | binding result [3]: binds; binding result [4]: binds
